# According to ChEMBL document CHEMBL5712081, “Signaling function of PRC2 is essential for TCR-driven T cell responses” (J Exp Med, 2018):
# The source made the active and inactive calls. No cut-off for these calls is given here.
# Legend:
# [1] = biological target: T1, Histone-lysine N-methyltransferase EZH1 (Homo sapiens) (UniProt Q92800); assay: Inhibition of Ezh1 in human CD4+ T cell by mass spectrometry analysis; assay type: cell-based
# T1 sequence (whole entry): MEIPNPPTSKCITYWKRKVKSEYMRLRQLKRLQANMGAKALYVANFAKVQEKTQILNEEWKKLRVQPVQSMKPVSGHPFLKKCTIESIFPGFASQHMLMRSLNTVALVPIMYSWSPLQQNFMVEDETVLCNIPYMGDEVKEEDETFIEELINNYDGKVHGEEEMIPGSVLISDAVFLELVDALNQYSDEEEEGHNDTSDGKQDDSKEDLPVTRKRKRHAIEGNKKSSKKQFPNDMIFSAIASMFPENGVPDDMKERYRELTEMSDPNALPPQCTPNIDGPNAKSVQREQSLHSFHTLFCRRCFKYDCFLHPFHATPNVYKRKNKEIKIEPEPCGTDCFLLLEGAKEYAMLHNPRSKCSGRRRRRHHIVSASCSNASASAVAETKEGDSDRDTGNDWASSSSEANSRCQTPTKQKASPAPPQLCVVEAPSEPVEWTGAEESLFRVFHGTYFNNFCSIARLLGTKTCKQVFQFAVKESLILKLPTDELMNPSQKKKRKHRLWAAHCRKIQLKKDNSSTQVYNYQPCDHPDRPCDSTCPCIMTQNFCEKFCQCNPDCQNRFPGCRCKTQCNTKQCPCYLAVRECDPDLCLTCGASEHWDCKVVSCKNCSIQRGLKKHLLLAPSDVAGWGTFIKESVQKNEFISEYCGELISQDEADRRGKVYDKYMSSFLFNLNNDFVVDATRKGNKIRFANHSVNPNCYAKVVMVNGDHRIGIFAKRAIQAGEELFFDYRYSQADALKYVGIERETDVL
# CD4+ T cell [2] = assay: Down-regulation of Erk phosphorylation in human CD4+ T cell upto 50 uM by Western blotting analysis; assay type: functional, cell-based
# In short: (§1)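 Purified CD4+ T cells in DMSO or inhibitor were coated with 10 μg/ml anti-CD3 and 2.5 μg/ml anti-CD28 on ice for 20 min. They were cross-linked with 20 μg/ml anti-hamster IgG for 2 or 10 min at 37°C, then lysed in 0.5% NP-40 buffer. pErk1/2 (T202/Y204) was read by Western blot and normalized to total Erk. Three independent experiments.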
# Mus musculus [3] = assay: Protection against Foxp3-DTR expressing C57BL/6 autoimmune mouse model assessed as reversal of splenomegaly at 150 mg/kg after 8 days of Dtx treatment for 5 days; assay type: functional, organism-based; settings: time 5.0 day
# In short: (§2)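 Foxp3-DTR mice were given DTx to deplete Treg cells, with 150 mg/kg inhibitor either at the same time or from day 8 onward. Splenic Foxp3+ Treg frequency was measured, spleen and lymph node size was photographed, and total lymphoid cells in lymph nodes were counted per mouse.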
# CD4+ T cell [4] = assay: Down-regulation of Erk phosphorylation in human CD4+ T cell upto 50 uM in the presence of PMA by Western blotting analysis; assay type: functional, cell-based
# In short: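 Purified CD4+ T cells in DMSO or inhibitor were given prewarmed medium with 5 ng/ml PMA for 10 min at 37°C and lysed in 0.5% NP-40 buffer. pErk1/2 (T202/Y204) was detected by Western blot and normalized to total Erk1/2. Three independent experiments.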
# CD4+ T cell [5] = assay: Downregulation of Erk phosphorylation in TCR-triggered human CD4+ T cell at 10 uM by Western blotting analysis; assay type: functional, cell-based; in short: as §1
# Mus musculus [6] = assay: Protection against Foxp3-DTR expressing C57BL/6 autoimmune mouse model assessed as prevention of regulatory t cell depletion at 150 mg/kg after 8 days of Dtx treatment for 5 days; assay type: functional, organism-based; settings: time 5.0 day; in short: as §2
# Mus musculus [7] = assay: Protection activity against Foxp3-DTR expressing C57BL/6 autoimmune mouse model assessed as decrease in number of Ki67+ cells at 150 mg/kg after 8 days of Dtx treatment for 5 days; assay type: functional, organism-based; settings: time 5.0 day
# In short: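 Foxp3-DTR mice were given DTx, and 150 mg/kg inhibitor was started on day 8 after DTx initiation. Ki67+ dividing CD19+ B, CD4+ and CD8+ T cells in lymph nodes were measured per mouse. Two experiments, n = 4–15, unpaired Student's t test.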
# [8] = biological target: T2, Histone-lysine N-methyltransferase EZH1 (Homo sapiens, UniProt Q92800); assay: Inhibition of human EZH1
# T2 sequence (Q92800 whole entry): T1 sequence (whole entry)
# Mus musculus [9] = assay: Antiinflammatory activity in Foxp3-DTR expressing C57BL/6 autoimmune mouse model assessed as decrease in T-cells at 150 mg/kg after 8 days of Dtx treatment for 5 days; assay type: functional, organism-based; settings: time 5.0 day
# In short: (§3)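 Foxp3-DTR mice were depleted of Treg cells by DTx injection. They received 150 mg/kg inhibitor either together with DTx or starting on day 8 after DTx began. Total cells and T cells, B cells, granulocytes and macrophages in secondary lymphoid organs were counted.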
# Mus musculus [10] = assay: Antiinflammatory activity in Foxp3-DTR expressing C57BL/6 autoimmune mouse model assessed as decrease in B-cells at 150 mg/kg after 8 days of Dtx treatment for 5 days; assay type: functional, organism-based; settings: time 5.0 day; in short: as §3
# Mus musculus [11] = assay: Antiinflammatory activity in Foxp3-DTR expressing C57BL/6 autoimmune mouse model assessed as decrease in granulocytes at 150 mg/kg after 8 days of Dtx treatment for 5 days; assay type: functional, organism-based; settings: time 5.0 day; in short: as §3
# Mus musculus [12] = assay: Antiinflammatory activity in Foxp3-DTR expressing C57BL/6 autoimmune mouse model assessed as decrease in macrophages at 150 mg/kg after 8 days of Dtx treatment for 5 days; assay type: functional, organism-based; settings: time 5.0 day; in short: as §3
# CD4+ T cell [13] = assay: Anti-proliferative activity against TCR induced mouse CD4+ T cell
# CD4+ T cell [14] = assay: Down-regulation of Erk phosphorylation in TCR-triggered human CD4+ T cell by Western blotting analysis; assay type: functional, cell-based; in short: as §1
# CD4+ T cell [15] = assay: Down-regulation of Mek1/2 at S217/221 phosphorylation in TCR-triggered human CD4+ T cell at 10 uM by Western blotting analysis; assay type: functional, cell-based
# In short: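 CD4+ T cells in DMSO or 10 µM inhibitor were stimulated with anti-CD3 plus anti-CD28 antibodies. pMek1/2 (S217/221) was measured by Western blot and normalized to total Mek1. Three independent experiments.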
# CD4+ T cell [16] = assay: Effect on Erk phosphorylation in TCR-triggered human CD4+ T cell at 10 uM by Western blotting analysis; assay type: functional, cell-based; in short: as §1
# [17] = biological target: T1, Histone-lysine N-methyltransferase EZH1 (Homo sapiens); assay: Inhibition of EZH1 (unknown origin) at 2 nM
# [18] = biological target: Histone-lysine N-methyltransferase EZH2 (Homo sapiens) (UniProt Q15910); assay: Inhibition of EZH2 (unknown origin) at 45 nM
# Chain of Histone-lysine N-methyltransferase EZH2 (Homo sapiens) (Q15910 whole entry, looked up): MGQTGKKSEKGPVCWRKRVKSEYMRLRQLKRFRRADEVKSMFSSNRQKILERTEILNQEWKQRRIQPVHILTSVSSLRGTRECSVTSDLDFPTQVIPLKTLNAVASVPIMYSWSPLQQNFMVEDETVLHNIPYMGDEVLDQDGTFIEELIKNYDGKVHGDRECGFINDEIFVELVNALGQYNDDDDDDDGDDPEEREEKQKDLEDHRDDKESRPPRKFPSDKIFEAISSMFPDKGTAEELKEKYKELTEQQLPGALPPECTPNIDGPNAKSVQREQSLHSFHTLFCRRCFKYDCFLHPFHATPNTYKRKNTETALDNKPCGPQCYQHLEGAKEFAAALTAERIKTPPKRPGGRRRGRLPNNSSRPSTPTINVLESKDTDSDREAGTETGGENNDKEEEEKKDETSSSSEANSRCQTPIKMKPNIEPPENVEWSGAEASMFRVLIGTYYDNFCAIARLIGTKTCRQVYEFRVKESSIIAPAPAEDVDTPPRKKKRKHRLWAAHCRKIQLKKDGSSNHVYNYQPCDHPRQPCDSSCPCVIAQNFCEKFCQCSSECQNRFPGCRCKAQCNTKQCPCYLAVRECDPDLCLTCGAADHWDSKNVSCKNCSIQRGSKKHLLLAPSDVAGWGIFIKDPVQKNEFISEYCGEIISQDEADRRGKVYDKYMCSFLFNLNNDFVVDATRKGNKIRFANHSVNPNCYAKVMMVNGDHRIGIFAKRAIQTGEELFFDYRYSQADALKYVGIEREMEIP
inhibition [1],IC50 [8] [nM],inhibition [17],inhibition [18],SMILES,Activity (CD4+ T cell [2]),Activity (Mus musculus [3]),Activity (CD4+ T cell [4]),Activity (CD4+ T cell [5]),Activity (Mus musculus [6]),Activity (Mus musculus [7]),Activity (Mus musculus [9]),Activity (Mus musculus [10]),Activity (Mus musculus [11]),Activity (Mus musculus [12]),Activity (CD4+ T cell [13]),Activity (CD4+ T cell [14]),Activity (CD4+ T cell [15]),Activity (CD4+ T cell [16])
Active,633,,,Cc1cc(C)c(CNC(=O)c2cc(-c3ccc(N4CCN(C)CC4)nc3)cc3c2c(C)cn3C(C)C)c(=O)[nH]1,Active,Active,inactive,Active,Active,Active,Active,Active,Active,Active,Active,,,
,,Active,Active,CCCc1cc(C)[nH]c(=O)c1CNC(=O)c1cc(-c2ccc(N3CCN(C(C)C)CC3)nc2)cc2c1cnn2C(C)C,,,,,,,,,,,,Active,Active,Active
,,,,CCCc1cc(C)n(C)c(=O)c1CN(C)C(=O)c1cc(-c2ccc(N3CCN(C(C)C)CC3)nc2)cc2c1cnn2C(C)C,,,,,,,,,,,,inactive,,
